Sampled rows, rich in hits. Any-hit rate of the full collection: about 2.1%.
CXCR6 block: inhibitors of human CXCR6 receptor | O00574 | CHO-K1 PathHunter CXCR6 beta-arrestin, luminescence | inhibition, % at 20 µM | actives 0.36% (n = 360,000) | AID 602244; in the data active = inhibition above about 34%, passing the limit was not always enough;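 also: antagonist mode with CXCL16 agonist at 10 nM final; 0% = 10 nM CXCL16 with DMSO and 100% = unstimulated wells without agonist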
CCR6 antagonist: CCR6 (human) receptor antagonism. CHO-K1 CCR6 PathHunter beta-arrestin, luminescence, CCL20-stimulated. inhibition, % at 20 µM. actives 0.49% (n = 340,000). AID 493098;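 active = compounds whose inhibition of the agonist-driven luminescence signal at 20 µM reaches about 50%, limit read from the data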;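 also: cells stimulated with CCL20 at 14 nM final; plate controls were DMSO with CCL20 for no effect and DMSO without agonist for full effect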
EBI2 antag: blocks human EBI2 receptor beta-arrestin signaling | P32249 | EBI2 beta-arrestin recruitment, luminescence, 7a,25-OHC stimulated | inhibition, % at 5 µM | actives 0.81% (n = 360,000); in the data active = inhibition above about 38%;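 also: enzyme fragment complementation signal reports receptor beta-arrestin coupling in cells; 0% = agonist plus DMSO wells and 100% = wells without agonist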
Target sequence (P32249 whole entry, looked up, the tested form may be a part): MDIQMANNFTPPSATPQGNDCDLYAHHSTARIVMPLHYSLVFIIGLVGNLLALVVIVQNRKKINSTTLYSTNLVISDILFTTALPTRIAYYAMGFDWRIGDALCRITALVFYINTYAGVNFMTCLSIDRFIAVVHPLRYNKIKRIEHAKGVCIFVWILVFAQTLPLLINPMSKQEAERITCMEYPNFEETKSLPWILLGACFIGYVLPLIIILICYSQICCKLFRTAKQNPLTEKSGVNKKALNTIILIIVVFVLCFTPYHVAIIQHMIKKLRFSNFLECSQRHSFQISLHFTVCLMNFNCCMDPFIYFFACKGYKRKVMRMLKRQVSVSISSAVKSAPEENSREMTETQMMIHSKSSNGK
APJ antag: blocks the human apelin receptor APJ; actives 0.32% (n = 330,000); P35414; CHO-K1 APJ beta-arrestin complementation, luminescence; inhibition, % at 20 µM; AID 2521;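 active = inhibition above about 40% at 20 µM, limit read from the data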;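 also: cells challenged with 10 nM apelin-13 agonist together with compound; plate controls were apelin-13 plus DMSO wells for no effect and DMSO wells lacking apelin-13 for full effect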
APJ agonist: APJ receptor agonism | P35414 | CHO-K1 APJ PathHunter beta-arrestin, luminescence; 0% DMSO wells, 100% apelin | activation, % at 20 µM | actives 0.11% (n = 330,000) | AID 2520;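 active = activation more than six SD over the plate average, tested at 20 µM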;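 also: 0% = DMSO alone and 100% = apelin-13 at 10 nM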
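Test system: CHO-K1 APJ beta-arrestin complementation cell line. Amount: cell density 1000 per well. Controls: DMSO negative, 10 nM Apelin-13 positive. Signal: luminescent beta-gal fragment complementation, chemiluminescent substrate. Read-out basis: agonist-driven arrestin binding to APJ. Timing: compound stimulation 90 min at 25 °C, detection 60 min.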
m5-HT2A agonist: activates the mouse 5-HT2A serotonin receptor | activation, % at 7.6 µM | CHO-K1 mHTR2A beta-arrestin complementation, luminescence; percent of 30 µM serotonin response | P35363 | actives 0.66% (n = 360,000);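 active = activation above a run cutoff, the mean activation of all tested compounds plus 3 SD, cut at about 14% in these data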;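 also: 0% = plate median of compound wells and 100% = 30 µM serotonin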
EBI2 conf: EBI2 (human) antagonism, single concentration confirmation; shares compounds with EBI2 antag; EBI2 beta-arrestin luminescence, 7a,25-OHC antagonism; inhibition, % at 5 µM; actives 29% (n = 2,400); AID 651997;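 active = inhibition of at least 50%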
EBI2 agonist: EBI2 agonism counter-screen. shares compounds with EBI2 antag. EBI2-expressing cells, agonist mode, luminescence, 60 min; 0% vehicle, 100% 7α,25-dihydroxycholesterol control. activation, % at 5 µM. 2,400 tested, under 10 active;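 active = activation of at least 50%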
bGal counter: inhibits E. coli beta-galactosidase, counter-screen for EBI2 antagonists. shares compounds with EBI2 antag. purified beta-galactosidase, luminescent Galacton Star, 15 min. inhibition, % at 5 µM. actives 1% (n = 2,400);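 active = replicate-average signal at least 3 plate SD below neutral wells, shown as high inhibition, flagging enzyme-inhibiting false positives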;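 also: 0% = DMSO wells with enzyme and 100% = wells lacking enzyme; higher means stronger loss of beta-gal luminescence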
* hit, by the source's call; nt = no result given.

SMILES	CXCR6 block	CCR6 antagonist	EBI2 antag	APJ antag	APJ agonist	m5-HT2A agonist	EBI2 conf	EBI2 agonist	bGal counter
CC(=O)c1ccc(NC(=O)C2CCCNC2=O)cc1 (centres undefined)	34	-14	55*	2	-1	-3	8	1	7
COc1cc(/C=C/C(=O)OCC(=O)Nc2ccc(S(=O)(=O)N3CCCC3)cc2)ccc1O	-5	12	-16	8	3	2	nt	nt	nt
CCOC(=O)c1cccc(NS(=O)(=O)c2c(C)[nH]c(C)c2C(=O)N2CCCC2)c1	-2	-5	-10	8	-3	-6	nt	nt	nt
COc1cc(OC)cc(-c2c(Sc3ccccc3)c3cc(-c4cnc(OC)nc4)ccc3n2C)c1	3	nt	65*	nt	nt	4	10	-1	-6
CN(c1ccc([N+](=O)[O-])cc1C(=O)Nc1ccccc1)C1CCCCC1	14	25	41*	22	-2	-3	32	0	-13
COc1ccc(NC(=O)c2cccc([N+](=O)[O-])c2)cc1	-7	3	-7	-4	-1	1	nt	nt	nt
CCN1/C(=C2\C(=O)N(c3ccccc3)N=C2C)C=Cc2cc(C)ccc21	0	11	-8	7	-5	1	nt	nt	nt
COc1ccc(-c2noc(N3CCC(C(=O)NCc4ccc(Cl)cc4)CC3)n2)cc1	-6	-10	47*	-3	-1	0	14	-2	-15
CCOC(=O)N1CCN(C(=O)c2cc3ccc(OC)cc3[nH]2)CC1	-8	4	59*	-3	-5	0	24	0	7
CCc1nnc(NC(=O)CSc2nnc(-c3cccnc3)n2C)s1	-6	2	-17	10	3	2	nt	nt	nt
O=[N+]([O-])c1ccc(Cl)c(NC(=S)N2CCCC2)c1	0	0	-3	-13	1	-3	nt	nt	nt
Cc1cc(C)nc(N/N=C/c2ccccc2OCc2ccc(Br)cc2)n1	3	-1	-6	8	-1	-2	nt	nt	nt
COC(F)(C(=O)Nc1ccc2c(c1)C(=O)NC2=O)C(F)(F)F (centres undefined)	2	-5	9	-10	-2	-5	nt	nt	nt
CCCC(=O)Nc1cc2c(cc1C(=O)c1ccccc1)OCCO2	8	12	-5	18	0	-4	nt	nt	nt
Cc1nc2ccccc2c2oc(C(=O)N3CCN(C4CCCCC4)CC3)cc12	-8	7	87*	-48	0	2	77*	1	3
Cc1cccc(/C=N/NC(=O)c2cc(-c3cccnc3)nc3c2c(C)nn3-c2ccccc2)c1	8	5	43*	-3	-1	4	38	-1	-16
CCOC(=O)C1CCN(C2=NC(=O)/C(=C/c3ccc(Cl)cc3)S2)CC1	6	-3	87*	8	-2	-1	66*	0	5
Nc1ccccc1NC1=CC(=O)CC(c2ccccc2)C1 (centres undefined)	nt	nt	nt	9	-2	nt	nt	nt	nt
COc1ccc(C(=O)N2CCC(C(=O)N3CCN(c4ccccc4)CC3)CC2)cc1	11	15	22	-17	-2	2	nt	nt	nt
COc1cc(F)c(C2=CC(=O)C[C@H](c3ccc(Cl)cc3)C2)cc1F	10	6	58*	4	-3	0	44	0	3
COc1cc(C=O)ccc1OCc1ccc(Cl)nc1	5	6	-6	2	0	11	nt	nt	nt
O=c1[nH]c(CN2CCN(S(=O)(=O)/C=C/c3ccccc3)CC2)nc2cc(Cl)ccc12	-1	14	71*	3	-1	4	41	-2	-12
CC1CC(C)CN(S(=O)(=O)c2ccc(NC(=S)NC(=O)c3ccccc3)cc2)C1 (centres undefined)	23	35	47*	-7	-4	-7	21	1	5
O=C(O)CCCc1nc2ccccc2s1	3	-16	1	10	-4	4	nt	nt	nt
O=C(Cn1nc(-c2ccccc2)ccc1=O)NCCN1CCN(Cc2ccccc2)CC1	-6	-3	-4	13	0	-5	nt	nt	nt
SMILES	CXCR6 block	CCR6 antagonist	EBI2 antag	APJ antag	APJ agonist	m5-HT2A agonist	EBI2 conf	EBI2 agonist	bGal counter
COc1ccc(OCC(=O)N2CCN(c3nnc(-c4ccccc4)c4ccccc34)CC2)cc1	4	0	92*	18	-4	9	80*	-1	11
CCN(CCO)C(=O)C(c1ccccc1)c1ccccc1	6	32	0	12	-1	3	nt	nt	nt
CCCOc1ccc(C(=O)N2CCN(Cc3ccc4c(c3)OCO4)CC2)cc1	2	19	78*	-15	-3	-1	54*	-1	-10
COc1cc2c(cc1OC)C(c1ccc(-c3ccc(Cl)cc3Cl)o1)=NCC2	-3	-1	74*	-5	-1	-5	66*	-1	-17
COc1ccc(S(=O)(=O)N2CCC(C(=O)NCCc3c[nH]c4ccccc34)CC2)cc1	-6	1	45*	1	-1	5	18	0	9
CCCCn1c2ccccc2c2nnc(SCCN3CCCCC3)nc21	13	15	49*	-21	0	-12	13	-2	-11
O=C(NCc1ccccc1)c1cc(=O)nc2sc(-c3ccccc3)nn12	0	13	44*	nt	nt	4	26	-1	-9
COc1ccc2cc(C(=O)N3CCN(Cc4ccc5c(c4)OCO5)CC3)[nH]c2c1	-9	14	86*	-17	-1	-14	59*	0	6
COc1cc(CN2CCCCC2C(=O)Nc2ccc(Oc3ccccc3)nc2)ccc1O (centres undefined)	-4	18	87*	-23	2	-1	50*	0	3
COc1ccc(C(=O)N2CCN(c3ccc(C)cc3C)CC2)cc1OC	1	8	78*	-58	-3	-4	53*	1	9
Cc1ccc(/C=N/NC(=O)Cc2cccn2C)cc1	-8	10	46*	0	0	5	32	-1	-12
Cc1ccc(C2CC(=O)C(C=NCCN3CCN(C(=S)Nc4ccc(F)cc4)CC3)=C(O)C2)cc1 (centres undefined)	8	1	6	-16	-2	-1	nt	nt	nt
